Measured values taken from ChEMBL document CHEMBL1275449, “Potent in vitro antifungal activities of naturally occurring acetylenic acids” (Antimicrob Agents Chemother, 2008).
Converted amounts (≈) assume the structure as drawn.

Key:
Trichophyton rubrum [1] = assay: Antifungal activity against Trichophyton rubrum ATCC 10218 by CLSI method; format: functional, organism-based
Procedure, shortened: (§1)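 Growth scraped from 1- to 6-week-old potato dextrose slants and filtered through Miracloth. Diluted in 5% Alamar blue-RPMI 1640 (MOPS pH 7.0) to 2.7 × 10⁴ CFU/ml. Eleven twofold dilutions in duplicate. Fluorescence at 544 nm excitation/590 nm emission read before and after 35°C, 5 days. IC50 fitted from percent growth. MIC taken as no detectable growth; MFC from clear or blue wells plated on PD agar.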

Trichophyton rubrum [2] = assay: Antifungal activity against Trichophyton rubrum ATCC MYA-4438 by CLSI method; format: functional, organism-based; procedure, shortened: as §1
[3] = system: Trichophyton mentagrophytes; assay: Antifungal activity against Trichophyton mentagrophytes ATCC 9533 by CLSI method; format: functional, organism-based; procedure, shortened: as §1
[4] = system: Trichophyton mentagrophytes; assay: Antifungal activity against Trichophyton mentagrophytes ATCC MYA-4439 by CLSI method; format: functional, organism-based; procedure, shortened: as §1
Cryptococcus neoformans [5] = assay: Antifungal activity against Cryptococcus neoformans ATCC 66031 after 72 hrs by CLSI method; format: functional, organism-based; details: ATCC 66031, 72 h
Procedure, shortened: (§2)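 SD broth replaced RPMI because growth in RPMI was poor; other CLSI conditions were kept. Inoculum was 1.5 × 10³ CFU/ml from colonies on SD agar, checked by plating. Twofold serial dilutions (11 concentrations) in 20% DMSO-saline were tested in duplicate. OD530 was read before and after incubation at 35°C for 72 h. Percent growth gave IC50; the MIC is the lowest concentration with no detectable growth.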

Cryptococcus neoformans [6] = assay: Antifungal activity against Cryptococcus neoformans ATCC 90113 after 72 hrs by CLSI method; format: functional, organism-based; details: ATCC 90113, 72 h; procedure, shortened: as §2
Candida tropicalis = assay: Antifungal activity against Candida tropicalis ATCC 750 after 48 hrs by CLSI method; format: functional, organism-based; details: ATCC 750, 48 h
Procedure, shortened: (§3)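 Yeast suspensions made from 3-5 colonies off 24-72 h SD agar plates in saline. They were diluted by OD630 standard curve in RPMI 1640 (0.2% dextrose, 0.03% glutamine, 0.165 M MOPS, pH 7.0) to 1.5 × 10³ CFU/ml. Twofold dilutions (11 concentrations, 20% DMSO-saline) run in duplicate. OD530 read before and after 35°C, 48 h. Line values are top test concentrations; no-growth endpoints give MIC/MFC.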

Candida parapsilosis = assay: Antifungal activity against Candida parapsilosis ATCC 22019 after 48 hrs by CLSI method; format: functional, organism-based; details: Lodderomyces parapsilosis, ATCC 22019, 48 h; procedure, shortened: as §3
Pichia kudriavzevii = assay: Antifungal activity against Candida krusei ATCC 6258 after 48 hrs by CLSI method; format: functional, organism-based; details: ATCC 6258, 48 h
Procedure, shortened: (§4)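 Candida inocula came from 24–72-h SD agar colonies suspended in saline. They were diluted by OD630 standard curve into RPMI 1640 (0.2% dextrose, 0.03% glutamine, 0.165 M MOPS, pH 7.0) to 1.5 × 10³ CFU/ml. Compounds were run as 11 twofold dilutions in 20% DMSO-saline, in duplicate, at 35°C for 48 h, with OD530 read before and after. Percent growth at the top concentration, IC50, MIC, and MFC (SD agar plating) were derived.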

Nakaseomyces glabratus = assay: Antifungal activity against Candida glabrata ATCC 90030 after 48 hrs by CLSI methodCandida glabrata; format: functional, organism-based; details: ATCC 90030, 48 h; procedure, shortened: as §4
Candida albicans [7] = assay: Antifungal activity against Fluconazole resistant Candida albicans clinical isolate 17 after 48 hrs by CLSI method; format: functional, organism-based
Procedure, shortened: (§5)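 CLSI broth microdilution. Colonies from 24–72 h SD agar suspended in saline and sized by OD630 standard curve. Inoculum 1.5 × 10³ CFU/ml (final) in RPMI 1640 (0.2% dextrose, 0.03% glutamine, 0.165 M MOPS, pH 7.0). Twofold dilutions (11 levels) from 20% DMSO-saline, in duplicate. 35°C for 48 h, OD530 read before and after. IC50 fitted from % growth. MIC: no detectable growth. MFC: subculture onto SD agar.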

Candida albicans [8] = assay: Antifungal activity against Fluconazole resistant Candida albicans clinical isolate 1 after 48 hrs by CLSI method; format: functional, organism-based; procedure, shortened: as §5
Candida albicans [9] = assay: Antifungal activity against Candida albicans ATCC 200955 after 48 hrs by CLSI method; format: functional, organism-based; details: ATCC 200955, 48 h; procedure, shortened: as §5
Candida albicans [10] = assay: Antifungal activity against Candida albicans ATCC 90028 after 48 hrs by CLSI method; format: functional, organism-based; details: ATCC 90028, 48 h; procedure, shortened: as §5
Candida albicans [11] = assay: Antifungal activity against Candida albicans ATCC 32354 after 48 hrs by CLSI method; format: functional, organism-based; details: ATCC 32354, 48 h; procedure, shortened: as §5
Candida albicans [12] = assay: Antifungal activity against Candida albicans ATCC 14053 after 48 hrs by CLSI method; format: functional, organism-based; details: ATCC 14053, 48 h; procedure, shortened: as §5
Candida albicans [13] = assay: Antifungal activity against Candida albicans ATCC 60193 after 48 hrs by CLSI method; format: functional, organism-based; details: ATCC 60193, 48 h; procedure, shortened: as §5
Aspergillus niger = assay: Antifungal activity against Aspergillus niger ATCC 16404 after 48 h by CLSI method; details: ATCC 16404, 48 h
Aspergillus flavus = assay: Antifungal activity against Aspergillus flavus ATCC 204304 after 48 h by CLSI method; details: ATCC 204304, 48 h
Aspergillus fumigatus [14] = assay: Antifungal activity against Aspergillus fumigatus ATCC 90906 after 48 h by CLSI method; details: ATCC 90906, 48 h
Aspergillus fumigatus [15] = assay: Antifungal activity against Aspergillus fumigatus ATCC 204305 after 48 h by CLSI method; details: ATCC 204305, 48 h
SK-MEL = assay: Cytotoxicity against human SK-MEL cells up to 32 uM by neutral red method; format: cell-based
Procedure, shortened: (§6)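 Neutral red uptake cytotoxicity, top concentration 32 μM.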

KB = assay: Cytotoxicity against human KB cells up to 32 uM by neutral red method; format: cell-based; procedure, shortened: as §6
BT-549 = assay: Cytotoxicity against human BT549 cells up to 32 uM by neutral red method; format: cell-based; procedure, shortened: as §6
SK-OV-3 = assay: Cytotoxicity against human SKOV3 cells up to 32 uM by neutral red method; format: cell-based; procedure, shortened: as §6
Vero = assay: Cytotoxicity against African green monkey Vero cells up to 32 uM by neutral red method; format: cell-based; details: chlorocebus sabaeus; procedure, shortened: as §6
LLC-PK1 = assay: Cytotoxicity against pig LLC-PK1 cells up to 32 uM by neutral red method; format: cell-based, Sus scrofa; procedure, shortened: as §6

Compound CC(=O)N1CCN(c2ccc(OCC3COC(Cn4ccnc4)(c4ccc(Cl)cc4Cl)O3)cc2)CC1 (configuration not stated) [KETOCONAZOLE] has an IC50 (Trichophyton rubrum [1]) of 0.02 µM, an MIC (Trichophyton rubrum [1]) of 0.04 µM (≈ 0.0213 µg/mL) and an IC50 (Trichophyton rubrum [2]) of 0.01 µM. The MIC (Trichophyton rubrum [2]) was 0.08 µM (≈ 0.0425 µg/mL), the IC50 [3] was 0.2 µM and the MIC [3] was 0.4 µM (≈ 0.213 µg/mL). It also gave an IC50 [4] of 0.1 µM, an MIC [4] of 0.7 µM (≈ 0.372 µg/mL) and an IC50 (Cryptococcus neoformans [5]) of 0.02 µM. For the same compound, the MFC (Cryptococcus neoformans [5]) was 0.59 µM (≈ 0.314 µg/mL), the MIC (Cryptococcus neoformans [5]) was 0.15 µM (≈ 0.0797 µg/mL) and the IC50 (Cryptococcus neoformans [6]) was 0.1 µM. It also gave an MFC (Cryptococcus neoformans [6]) of 1.2 µM (≈ 0.638 µg/mL), an MIC (Cryptococcus neoformans [6]) of 0.3 µM (≈ 0.159 µg/mL) and an IC50 (Candida tropicalis) of 0.04 µM. The MIC (Candida tropicalis) was 0.19 µM (≈ 0.101 µg/mL), the IC50 (Candida parapsilosis) was 0.04 µM and the MIC (Candida parapsilosis) was 0.13 µM (≈ 0.0691 µg/mL). It also gave an IC50 (Pichia kudriavzevii) of 0.4 µM, an MIC (Pichia kudriavzevii) of 1.1 µM (≈ 0.585 µg/mL) and an IC50 (Nakaseomyces glabratus) of 0.7 µM. The MIC (Nakaseomyces glabratus) was 4.7 µM (≈ 2.5 µg/mL), the IC50 (Candida albicans [7]) was 0.3 µM and the IC50 (Candida albicans [8]) was under 0.01 µM. It also gave an MIC (Candida albicans [8]) of 0.1 µM (≈ 0.0531 µg/mL), an IC50 (Candida albicans [9]) of under 0.01 µM and an MIC (Candida albicans [9]) of 0.01 µM (≈ 0.00531 µg/mL). It also gave an IC50 (Candida albicans [10]) of under 0.01 µM, an MIC (Candida albicans [10]) of 0.01 µM (≈ 0.00531 µg/mL) and an IC50 (Candida albicans [11]) of 0.01 µM. For the same compound, the MIC (Candida albicans [11]) was 0.03 µM (≈ 0.0159 µg/mL), the IC50 (Candida albicans [12]) was 0.01 µM and the MIC (Candida albicans [12]) was 0.02 µM (≈ 0.0106 µg/mL). The IC50 (Candida albicans [13]) was 0.01 µM, the MIC (Candida albicans [13]) was 0.02 µM (≈ 0.0106 µg/mL) and the IC50 (Aspergillus niger) was 6 µM. For the same compound, the MIC (Aspergillus niger) was 9.4 µM (≈ 5 µg/mL), the IC50 (Aspergillus flavus) was 2.8 µM and the MIC (Aspergillus flavus) was 4.7 µM (≈ 2.5 µg/mL). The IC50 (Aspergillus fumigatus [14]) was 3.2 µM, the MIC (Aspergillus fumigatus [14]) was 7.1 µM (≈ 3.77 µg/mL) and the IC50 (Aspergillus fumigatus [15]) was 2.7 µM. It also gave an MIC (Aspergillus fumigatus [15]) of 4.7 µM (≈ 2.5 µg/mL).
Work on CCCCCCCCCCCCC#CCCCCC(=O)O [6-NONADECYNOIC ACID] yielded an IC50 (Trichophyton rubrum [1]) of 1 µM, an MFC (Trichophyton rubrum [1]) of 5.3 µM (≈ 1.56 µg/mL) and an MIC (Trichophyton rubrum [1]) of 2 µM (≈ 0.589 µg/mL). The IC50 (Trichophyton rubrum [2]) was 0.6 µM, the MIC (Trichophyton rubrum [2]) was 3.3 µM (≈ 0.972 µg/mL) and the IC50 [3] was 0.9 µM. It also gave an MFC [3] of 2.7 µM (≈ 0.795 µg/mL), an MIC [3] of 2 µM (≈ 0.589 µg/mL) and an IC50 [4] of 0.4 µM. It also gave an MFC [4] of 0.7 µM (≈ 0.206 µg/mL), an MIC [4] of 0.7 µM (≈ 0.206 µg/mL) and an IC50 (Cryptococcus neoformans [5]) of 1.1 µM. For the same compound, the IC50 (Candida tropicalis) was 5.2 µM, the IC50 (Pichia kudriavzevii) was 4.1 µM and the MIC (Pichia kudriavzevii) was 10.6 µM (≈ 3.12 µg/mL). For the same compound, the IC50 (Candida albicans [7]) was 1.5 µM, the MIC (Candida albicans [7]) was 8 µM (≈ 2.36 µg/mL) and the MIC (Candida albicans [8]) was 2.7 µM (≈ 0.795 µg/mL). The IC50 (Candida albicans [9]) was 0.9 µM, the MIC (Candida albicans [9]) was 1.3 µM (≈ 0.383 µg/mL) and the IC50 (Candida albicans [10]) was 1.3 µM. It also gave an MIC (Candida albicans [10]) of 2.7 µM (≈ 0.795 µg/mL), an IC50 (Candida albicans [11]) of 1.6 µM and an MIC (Candida albicans [11]) of 8 µM (≈ 2.36 µg/mL). For the same compound, the Activity (SK-MEL) was “Non-toxic”, the Activity (KB) was “Non-toxic” and the Activity (BT-549) was “Non-toxic”. The Activity (SK-OV-3) was “Non-toxic”, the Activity (Vero) was “Non-toxic” and the Activity (LLC-PK1) was “Non-toxic”. For the same compound, the IC50 (Candida albicans [12]) was 0.8 µM, the MFC (Candida albicans [12]) was 2.7 µM (≈ 0.795 µg/mL) and the MIC (Candida albicans [12]) was 1.3 µM (≈ 0.383 µg/mL). It also gave an IC50 (Candida albicans [13]) of 1.6 µM, an MIC (Candida albicans [13]) of 2.7 µM (≈ 0.795 µg/mL) and an IC50 (Aspergillus fumigatus [14]) of 1.4 µM. For the same compound, the MIC (Aspergillus fumigatus [14]) was 6.6 µM (≈ 1.94 µg/mL), the IC50 (Aspergillus fumigatus [15]) was 1.1 µM and the MIC (Aspergillus fumigatus [15]) was 2.7 µM (≈ 0.795 µg/mL).
